High-throughput results deposited in PubChem BioAssay by several laboratories.
VIM-2 inhibitor = blocks Pseudomonas aeruginosa VIM-2 metallo-beta-lactamase; AID 1527; purified VIM-2, nitrocefin hydrolysis, epi-absorbance fluorescence; 290,000 compounds, 0.89% hits; inhibition, % at 5.6 µM;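 active = inhibition above the mean of all tested compounds plus 3 SD, cutoff set per screening run, cut at about 7.5% in these data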;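 also: red hydrolysis product quenches plate fluorescence so inhibitors raise well fluorescence; 0% = enzyme with DMSO and 100% = DMSO without enzyme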
TMEM16A act = activators or potentiators of mouse TMEM16A chloride channel; HEK293 TMEM16A/YFP-H148Q/I152L, iodide quench fluorescence; stronger effect = lower value; B-score at 10 µM; 340,000 compounds, 0.3% hits;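 active = fluorescence-ratio B-score plate-corrected deviation score at least 3 library SD below zero, with starting fluorescence score within 5 deviations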;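 also: channel opened by trigger with iodide after compound preincubation; score built on the fluorescence ratio of max minus min over baseline; more negative score means more quench and so TMEM16A activation or potentiation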
Target sequence (Q8BHY3 whole entry, looked up): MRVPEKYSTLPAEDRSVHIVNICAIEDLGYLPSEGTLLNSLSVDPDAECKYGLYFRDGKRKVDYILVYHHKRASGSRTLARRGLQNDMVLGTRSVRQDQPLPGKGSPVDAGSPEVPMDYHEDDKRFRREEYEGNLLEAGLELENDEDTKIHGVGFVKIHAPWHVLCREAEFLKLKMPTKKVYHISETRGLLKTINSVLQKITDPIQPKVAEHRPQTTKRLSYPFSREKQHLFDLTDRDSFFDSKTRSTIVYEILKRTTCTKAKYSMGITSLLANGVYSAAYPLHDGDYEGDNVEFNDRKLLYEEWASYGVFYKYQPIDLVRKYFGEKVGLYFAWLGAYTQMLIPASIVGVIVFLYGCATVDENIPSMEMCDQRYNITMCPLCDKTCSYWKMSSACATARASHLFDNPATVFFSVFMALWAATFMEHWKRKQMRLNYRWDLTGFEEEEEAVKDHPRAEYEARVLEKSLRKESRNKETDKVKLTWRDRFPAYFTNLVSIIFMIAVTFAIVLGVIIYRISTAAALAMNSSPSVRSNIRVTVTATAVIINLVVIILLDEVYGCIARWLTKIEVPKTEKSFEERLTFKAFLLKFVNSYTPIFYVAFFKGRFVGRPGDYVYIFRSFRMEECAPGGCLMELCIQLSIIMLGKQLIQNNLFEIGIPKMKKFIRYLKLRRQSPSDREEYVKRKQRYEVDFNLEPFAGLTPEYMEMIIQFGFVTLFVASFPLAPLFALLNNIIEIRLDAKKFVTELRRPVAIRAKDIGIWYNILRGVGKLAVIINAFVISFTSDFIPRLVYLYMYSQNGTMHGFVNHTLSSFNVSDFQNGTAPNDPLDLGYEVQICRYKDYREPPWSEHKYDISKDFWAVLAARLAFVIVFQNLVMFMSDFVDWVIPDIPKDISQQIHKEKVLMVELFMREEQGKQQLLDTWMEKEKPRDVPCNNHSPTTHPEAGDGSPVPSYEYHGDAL
CHT inh = inhibitors of human choline transporter CHT | Q9GZV3 | CHT-expressing cells, membrane potential dye, choline response; stronger effect = lower value | B-score at 10 µM | 310,000 compounds, 0.86% hits | AID 488975;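 active = B-score over 3 SD under the library average, and starting fluorescence ratio not unusually high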;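 also: choline stimulus applied at its EC90 after an EC20 pre-addition; B-score computed on integrated fluorescence ratio after choline addition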
CHT PAM = human CHT allosteric activation; CHT-expressing cells, membrane potential dye, choline EC20; stronger effect = higher value; LV-AA mutant CHT in HEK293 cells; B-score at 10 µM; 310,000 compounds, 0.49% hits; AID 488977;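 active = initial fluorescence not abnormally high and integrated response B-score, plate-corrected, over 3 SD above library mean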
IMP-1 inh = blocks Pseudomonas aeruginosa IMP-1 metallo-beta-lactamase; purified IMP-1, nitrocefin hydrolysis, epi-absorbance fluorescence; inhibition, % at 5.6 µM; 290,000 compounds, 0.45% hits;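 active = inhibition above the mean plus 3 SD of all compounds in the same screening run, cut at about 4.5% in these data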;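 also: 0% = IMP-1 with DMSO and 100% = DMSO wells lacking enzyme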
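assay system = purified recombinant IMP-1 metallo-beta-lactamase enzyme | schedule = 15 min preincubation plus 25 min reaction at 25 °C | signal = Epi-absorbance fluorescence, 480 nm excitation, 530 nm emission | read-out basis = percent inhibition from optical density relative to buffer-blank wells | controls = IMP-1 with DMSO as 0%, enzyme-free DMSO as 100%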
ANO1 block = blocks the mouse calcium-activated chloride channel TMEM16A; HEK293 TMEM16A/YFP iodide influx fluorescence, ionomycin; normalized B-score (activity score, 25-100; higher = stronger inhibition) at 10 µM; 310,000 compounds, 1.2% hits;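 active = ratio plate-corrected score three or more library SD toward inhibition, starting fluorescence score within five deviations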;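 also: score derived from kinetic fluorescence span divided by baseline fluorescence per well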
* marks the source's active call; other numbers are inactive results; i = inactive; . = no result shown; ! = not active in a repeat. Only some compounds are listed: those with a hit (about 3.4% of all), similar ones and a draw of the others.

SMILES	VIM-2 inhibitor	TMEM16A act	CHT inh	CHT PAM	IMP-1 inh	ANO1 block
O=C1Nc2ccccc2S/C1=C/Nc1cccc(Cl)c1	7.8*	i	i	i	-2	i
CCC(=O)NC(=S)Nc1cccc(NC(=O)c2ccccc2Cl)c1	-3	i	i	i	-2	i
CC1CCc2c(nc3sc4c(c3c2N)CCCC4)C1 (stereo unspecified)	8.1*	i	i	i	0	i
OCc1cc(C(O)CNCCCCCCOCCCCc2ccccc2)ccc1O (stereo unspecified)	1	i	-5.8*!	i	1	i
NS(=O)(=O)c1ccc(CCNC(=O)CCCOc2ccccc2)cc1	0	-4.6*	i	i	-5	i
O=C(O)c1cccc2[nH]c(C(F)(F)F)nc12	-5	i	i	i	-1	i
COc1ccc(N2CCN(C3CCCN(C(=O)CN4CCCC4=O)C3)CC2)cc1 (stereo unspecified)	-3	i	i	i	-1	i
O=C(CSc1nnc(NC(=O)c2cccc(Cl)c2)s1)NCC1CCCO1 (stereo unspecified)	8.6*	i	i	i	-2	i
Cc1c(C)c2ccc(OC(C)C(=O)NCCCN3CCOCC3)c(C)c2oc1=O (stereo unspecified)	8.6*	i	i	i	1	i
O=C(O)CC12CSc3[nH]c(=O)sc3C1c1ccccc1OC2=O (stereo unspecified)	1	.	i	i	6.4*	i
CCN(CC(=O)Nc1ccc2c(c1)OCCO2)C(=O)c1ccc(C)c(S(=O)(=O)N2CCOCC2)c1	.	i	i	i	.	i
CCOC(=O)N/N=C\c1ccc(OC/C=C/c2ccccc2)cc1	-2	i	i	i	-2	i
Cc1ccc(Nc2nc(N)c3ccccc3n2)cc1C	-1	i	i	i	-1	i
Cc1ccnc(N2CCN(c3c4c(c(C#N)c5nc6ccccc6n35)CCC4)CC2)c1	-4	.	.	.	1	.
N#CC1=C(N)NC(SCc2ccccc2)=C(C#N)C12CCCC2	0	-5.1*	i	i	-1	i
CCCCN(CC)CCCNC(=S)Nc1ccc2nc(N3CCN(C)CC3)cc(C)c2c1	0	i	i	i	-2	i
C/C=C(\C)CN1CCC(n2nccc2NC(=O)CCCc2ccccc2)CC1	-2	i	i	i	-3	i
COCC(=O)OCC(=O)N1N=C(c2ccc(Cl)cc2)CC1c1ccco1 (stereo unspecified)	9.9*	i	i	i	-1	i
O=C(CN1C(=O)CSc2ccc(S(=O)(=O)N3CCCCC3)cc21)NCc1ccccc1Cl	-4	i	i	i	-3	i
S=c1nccc(-c2ccc(Cl)cc2)[nH]1	-2	i	i	i	-1	i
Cc1cc(=O)oc2c(C)c(OCC(=O)NCCCN3CCCC3=O)ccc12	1	i	i	i	-3	i
COc1ccc(-c2c(C)nn3c(Cl)c(C)c(C)nc23)cc1	8.7*	i	i	i	-1	i
O=C(c1ccccc1)c1ccc(O)cc1O	7	i	i	i	12*	i
O=C(CN1C(=O)NC2(CCCc3ccccc32)C1=O)NCC(F)(F)F (stereo unspecified)	-3	i	i	i	-2	i
Clc1ccc(-c2nn3cnnc3s2)c(Cl)c1	-2	i	i	i	-4	25*
SMILES	VIM-2 inhibitor	TMEM16A act	CHT inh	CHT PAM	IMP-1 inh	ANO1 block
CCCOC(=O)Nc1ccc(S(=O)(=O)Nc2ncccn2)cc1	-4	i	i	i	-2	i
O=C(Nc1ccccn1)c1ccc2c(c1)S(=O)(=O)c1ccccc1C2=O	0	i	i	i	-4	i
Cc1csc(NC(=O)CSc2nc3ccccc3s2)n1	-1	i	i	i	4.6*	i
Cc1ccccc1NC(=S)Nc1cccc2cnccc12	8.0*	i	i	i	-4	i
Cc1ccc(NC(=O)CCn2c(=S)oc3ccccc32)cc1F	-2	i	i	i	-1	i
O=C(COC(=O)c1ccccc1C(=O)c1ccccc1)Nc1ccc(SC(F)F)cc1	-4	i	i	i	-3	100*
CCOC(=O)Cc1nnc(NC(=O)CCc2ccccc2)s1	-2	i	i	i	-2	i
CC1CN(C(=O)CNC(=O)COc2ccccc2)CC(C)O1 (stereo unspecified)	.	i	.	.	.	.
O=S(=O)(N/N=C/c1ccc(F)cc1)c1ccccc1	-2	i	i	i	-1	25*
FC(F)(F)c1cc(C(F)(F)F)c2ccc(N/N=C/c3ccccc3)nc2n1	-4	i	i	i	-4	i
Cc1ccc(S(=O)(=O)N2[C@@H](c3ccc(F)cc3)C(C(=O)O)=CC[C@H]2c2cccc(Cl)c2)cc1	.	i	i	i	.	i
COc1ccc(CNC(=O)C2CC(c3ccc(OC)cc3)=NO2)cc1 (stereo unspecified)	-1	i	i	i	-2	100*
CN(c1ccccc1)C(c1ccc(F)cc1)c1nnnn1CC1CCCO1 (stereo unspecified)	-1	i	i	i	-2	i
Cc1ccc(Cl)cc1N1CCN(C(=O)CSc2nnc3n2C(C)(C)Cc2ccccc2-3)CC1	1	i	i	i	-8	100*
COC(=O)c1cc(C(=O)OC)cc(N2C(=O)CC(NNC(=O)c3ccccc3Cl)C2=O)c1 (stereo unspecified)	9.6*	i	i	i	-1	i
CC(Sc1nnc(-c2ccncc2)n1C)C(=O)Nc1nccs1 (stereo unspecified)	0	i	i	i	-2	i
Oc1ccc(/C=N/N(Cc2ccccc2)c2ccccc2)c(O)c1O	1	i	.	.	5.1*	.
Cc1onc(-c2c(F)cccc2Cl)c1C(=O)Nc1nnc(C(F)(F)F)s1	-4	i	-8.7*	i	-2	i
CCC(C)(C)C1CCc2[nH]nc(C(=O)NCCCNC(=O)OC(C)(C)C)c2C1 (stereo unspecified)	.	i	i	i	.	i
Cc1ccc(/C(N)=N/OC(=O)c2cccc(F)c2)cc1	-4	i	i	i	-3	i
CC1CCN(S(=O)(=O)c2cccc(C(N)=O)c2)CC1	-1	i	i	i	0	i
Nc1nc(-c2cccs2)c(-c2cccs2)s1	-2	i	i	i	16*	i
O=C(c1cnc2n(c1=O)CCS2)N1CCN(C(c2ccccc2)c2ccc(Cl)cc2)CC1 (stereo unspecified)	1	i	i	i	5.9*	i
Oc1ccc(Cl)cc1Sc1cc(Cl)ccc1O	.	-5.6*	.	.	.	.
